According to ChEMBL document CHEMBL1914395, “Design, synthesis, and biological evaluation of callophycin A and analogues as potential chemopreventive and anticancer agents” (Bioorg Med Chem, 2011):

Legend:
[1] = system: HEK293; assay: Inhibition of TNF-alpha-induced NFkappaB activation in human HEK293 cells assessed as cell survival at 50 uM after 6 hrs by luciferase assay relative to control; format: cell-based
[2] = biological target: T1, Aromatase (Homo sapiens, UniProt P11511); assay: Inhibition of aromatase at 50 uM after 10 mins preincubation by plate reader relative to control
T1 sequence (P11511 whole entry): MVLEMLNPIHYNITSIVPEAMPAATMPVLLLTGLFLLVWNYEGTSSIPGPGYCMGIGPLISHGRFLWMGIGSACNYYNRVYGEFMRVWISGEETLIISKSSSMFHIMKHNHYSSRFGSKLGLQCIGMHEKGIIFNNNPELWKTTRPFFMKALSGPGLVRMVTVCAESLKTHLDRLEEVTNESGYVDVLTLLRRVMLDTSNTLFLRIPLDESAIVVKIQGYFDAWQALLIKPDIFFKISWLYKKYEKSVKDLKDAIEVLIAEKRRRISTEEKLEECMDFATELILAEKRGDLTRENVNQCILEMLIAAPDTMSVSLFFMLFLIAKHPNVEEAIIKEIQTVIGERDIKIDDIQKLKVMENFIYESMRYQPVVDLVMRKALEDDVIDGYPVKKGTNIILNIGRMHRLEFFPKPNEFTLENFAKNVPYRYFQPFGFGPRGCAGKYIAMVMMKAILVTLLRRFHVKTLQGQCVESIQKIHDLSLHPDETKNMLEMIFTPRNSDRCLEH
Procedure, shortened: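 CYP19 enzyme. Compound pre-incubated 10 min with an NADPH-regenerating system (NADP+, glucose 6-phosphate, G6PDH, MgCl2, albumin) in 50 mM potassium phosphate pH 7.4. Enzyme and 0.4 μM dibenzylfluorescein substrate then added, 30 min at 37 °C. Quenched with 2 N NaOH and incubated a further 2 h at 37 °C. Fluorescence read at ex 485/em 530 nm. Compound tested at 50 μM.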

[3] = system: MCF7; assay: Antiproliferative activity against human MCF7 cells assessed as survival at 50 uM after 72 hrs by SRB assay relative to control; format: functional; conditions: MCF7, 72 h, read-out: Survival
Procedure, shortened: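 MCF7 cells (1 × 10^4 per well) were plated onto compound and kept at 37°C, 5% CO2 for 72 h. Cells were fixed in 10% TCA for 30 min and stained with 0.4% SRB in 1% acetic acid for 30 min. Bound dye was dissolved in 10 mM Tris (pH 10.0) and read at 515 nm. Survival is given as % of DMSO-treated controls, screened at 50 μM.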

[4] = biological target: NAD(P)H dehydrogenase [quinone] 1 (Mus musculus) (UniProt Q64669); assay: Induction of quinone reductase 1 activity in mouse Hepa-1c1c7 cells assessed as cell survival at 50 uM by MTT assay relative to control; format: cell-based
Sequence of NAD(P)H dehydrogenase [quinone] 1 (Mus musculus) (Q64669 whole entry): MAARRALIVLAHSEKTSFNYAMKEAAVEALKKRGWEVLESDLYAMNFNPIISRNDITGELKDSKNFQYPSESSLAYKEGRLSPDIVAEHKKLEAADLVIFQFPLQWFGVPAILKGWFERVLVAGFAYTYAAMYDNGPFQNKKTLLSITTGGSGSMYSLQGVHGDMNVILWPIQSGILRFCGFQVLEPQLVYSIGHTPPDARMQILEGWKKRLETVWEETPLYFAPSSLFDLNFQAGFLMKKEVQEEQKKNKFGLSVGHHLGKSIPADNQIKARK

[5] = biological target: T2, Nitric oxide synthase, inducible (Mus musculus, UniProt P29477); assay: Inhibition of iNOS-mediated nitric oxide production in LPS-stimulated mouse RAW 264.7 cells pretreated 15 mins before LPS challenge measured after 20 hrs relative to control; format: cell-based
T2 sequence (P29477 whole entry): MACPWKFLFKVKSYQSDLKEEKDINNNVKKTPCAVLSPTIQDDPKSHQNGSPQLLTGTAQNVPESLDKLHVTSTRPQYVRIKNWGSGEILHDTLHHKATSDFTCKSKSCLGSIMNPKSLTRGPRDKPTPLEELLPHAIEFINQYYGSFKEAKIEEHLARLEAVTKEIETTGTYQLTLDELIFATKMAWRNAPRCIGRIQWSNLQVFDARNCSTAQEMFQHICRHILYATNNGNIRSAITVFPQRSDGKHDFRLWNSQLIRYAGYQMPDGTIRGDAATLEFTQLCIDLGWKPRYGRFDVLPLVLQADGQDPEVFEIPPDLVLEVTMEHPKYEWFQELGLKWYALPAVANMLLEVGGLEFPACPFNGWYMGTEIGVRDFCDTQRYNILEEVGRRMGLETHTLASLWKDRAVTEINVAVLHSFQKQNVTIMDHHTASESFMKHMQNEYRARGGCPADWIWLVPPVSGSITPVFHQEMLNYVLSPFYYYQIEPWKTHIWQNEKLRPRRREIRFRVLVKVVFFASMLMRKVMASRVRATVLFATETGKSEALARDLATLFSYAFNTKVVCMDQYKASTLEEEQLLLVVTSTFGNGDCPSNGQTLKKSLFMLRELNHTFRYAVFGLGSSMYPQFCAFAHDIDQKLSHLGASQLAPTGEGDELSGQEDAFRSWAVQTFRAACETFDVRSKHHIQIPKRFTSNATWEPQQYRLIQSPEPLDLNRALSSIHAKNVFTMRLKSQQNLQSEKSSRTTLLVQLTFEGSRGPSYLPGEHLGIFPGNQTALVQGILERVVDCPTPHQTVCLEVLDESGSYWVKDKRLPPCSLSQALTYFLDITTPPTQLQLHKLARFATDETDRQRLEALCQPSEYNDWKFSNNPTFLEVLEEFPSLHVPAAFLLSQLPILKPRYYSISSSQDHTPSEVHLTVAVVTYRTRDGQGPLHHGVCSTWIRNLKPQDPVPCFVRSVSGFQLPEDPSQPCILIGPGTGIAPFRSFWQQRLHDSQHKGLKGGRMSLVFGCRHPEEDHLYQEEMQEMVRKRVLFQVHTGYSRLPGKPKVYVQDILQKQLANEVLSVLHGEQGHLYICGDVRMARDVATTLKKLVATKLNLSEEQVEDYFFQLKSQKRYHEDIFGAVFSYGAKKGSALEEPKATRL
Procedure, shortened: (§1)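 RAW 264.7 cells cultured 24 h at 37°C, then given serially diluted compounds for 15 min before LPS (1 μg/mL) for 20 h. Nitrite in the medium measured with Griess reagent at 540 nm against a sodium nitrite standard curve. Cytotoxicity checked by SRB under the same conditions.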

[6] = biological target: T3, Nitric oxide synthase, inducible (Mus musculus) (UniProt P29477); assay: Inhibition of iNOS-mediated nitric oxide production in LPS-stimulated mouse RAW 264.7 cells assessed as cell survival at 50 uM pretreated 15 mins before LPS challenge measured after 20 hrs relative to control; format: cell-based
T3 sequence (whole entry): T2 sequence (P29477 whole entry)
Procedure, shortened: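 RAW 264.7 cells were incubated at 37°C, 5% CO2 for 24 h. They were then exposed to compound for 15 min before LPS (1 μg/mL) was added for 20 h. Cytotoxicity was measured by SRB staining under the same conditions. Survival is expressed as % relative to vehicle-treated controls at 50 μM.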

[7] = biological target: T3, Nitric oxide synthase, inducible (Mus musculus); assay: Inhibition of iNOS-mediated nitric oxide production in LPS-stimulated mouse RAW 264.7 cells at 50 uM pretreated 15 mins before LPS challenge measured after 20 hrs relative to control; format: cell-based; procedure, shortened: as §1
[8] = biological target: NAD(P)H dehydrogenase [quinone] 1 (Mus musculus) (UniProt Q64669); assay: Induction of quinone reductase 1 activity in mouse Hepa-1c1c7 cells at 50 uM by MTT assay relative to untreated control; format: cell-based
Procedure, shortened: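 Hepa 1c1c7 murine hepatoma cells treated with compound at 50 μM. QR1 measured by NADPH-dependent, menadiol-mediated reduction of MTT to formazan. Protein measured by crystal violet staining of identical plates. Specific activity is nmol formazan per mg protein per min. Induction ratio is treated versus DMSO-treated control.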

[9] = system: HEK293; assay: Inhibition of TNF-alpha-induced NFkappaB activation in human HEK293 cells at 50 uM after 6 hrs by luciferase assay relative to control; format: cell-based
Procedure, shortened: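 Cells incubated 6 h with TNFα plus test compound, then luciferase activity measured. Results expressed as percent of TNFα-treated control. Screening concentration 50 μM.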

| Structure (SMILES) | Survival [1] [%] | inhibition at 50 µM [2] [%] | viability at 50 µM [3] [%] | Survival [4] [%] | IC50 [5] [µM] | Survival [6] [%] | inhibition [7] [%] | Ratio [8] | inhibition [9] [%] |
| --- | --- | --- | --- | --- | --- | --- | --- | --- | --- |
| COC(=O)[C@H]1Cc2c([nH]c3ccccc23)CN1Cc1ccc(O)cc1 | 122 | 38.7 | 100 | 98.6 | 37.5 | 87.3 | 63.7 | 1.8 | 33.5 |
| C#CCN1Cc2[nH]c3ccccc3c2C[C@H]1C(=O)OC | 117 | 24.4 | 81.1 | 89.6 | – | 84.4 | 22.3 | 1.7 | 21.1 |
| COC(=O)[C@@H]1Cc2c([nH]c3ccccc23)CN1Cc1ccc(OCc2ccccc2)cc1 | 99.7 | 28 | – | 72.8 | 39.2 | 93.9 | 58 | 1.8 | 24.7 |
| C#CCN1Cc2[nH]c3ccccc3c2C[C@@H]1C(=O)O | 72.7 | 23.5 | 107 | 94.6 | – | 87.9 | 16.4 | 1.6 | -7.7 |
| COC(=O)[C@@H]1Cc2c([nH]c3ccccc23)CN1S(=O)(=O)c1ccc(Br)cc1 | 186 | 36.7 | -2.1 | 36.4 | 23.1 | 89.2 | 70.6 | 0.2 | 32.8 |
| CS(=O)(=O)N1Cc2[nH]c3ccccc3c2C[C@@H]1C(=O)O | 178 | 30.7 | 88.7 | 80.6 | – | 93.1 | 5 | 1.9 | -2.3 |
| COC(=O)[C@H]1Cc2c([nH]c3ccccc23)CN1Cc1ccc(OCc2ccccc2)cc1 | 91 | 27.3 | 96.7 | 85.4 | 29.4 | 86.8 | 75.9 | 1.4 | 40.5 |
| O=C(O)[C@H]1Cc2c([nH]c3ccccc23)CN1Cc1ccc(O)cc1 | 133 | 38.4 | 71.1 | 91.2 | – | 94.7 | 27.8 | 1.5 | 54.6 |
| O=C(O)[C@H]1Cc2c([nH]c3ccccc23)CN1Cc1ccccc1 | 89.5 | 19.2 | – | 108 | – | 109 | 9.9 | 1.8 | 41.8 |
| Cc1ccc(S(=O)(=O)N2Cc3[nH]c4ccccc4c3C[C@@H]2C(=O)O)cc1 | 195 | 23 | 99.8 | 93.8 | – | 102 | 2.9 | 1.2 | 26 |
| COC(=O)[C@H]1Cc2c([nH]c3ccccc23)CN1S(=O)(=O)c1ccc(C)cc1 | 114 | 28.2 | – | 85.8 | – | 91.4 | 7.4 | 1.3 | 25.2 |
| O=C(O)[C@H]1Cc2c([nH]c3ccccc23)CN1 | 95.4 | 34.9 | – | 90.7 | – | 95.9 | 3.5 | 0.8 | – |
| CS(=O)(=O)N1Cc2[nH]c3ccccc3c2C[C@H]1C(=O)O | 256 | 26.5 | – | 96.7 | – | 94.2 | 6.4 | 1.1 | 51.1 |
| COC(=O)[C@@H]1Cc2c([nH]c3ccccc23)CN1S(C)(=O)=O | 153 | 30.5 | 72.5 | 85.8 | – | 91.9 | 10.6 | 1.6 | 38.6 |
| O=C(O)[C@H]1Cc2c([nH]c3ccccc23)CN1CC1CC1 | 169 | 31.5 | 113 | 102 | – | 130 | – | 1.8 | 48.4 |
| Cc1ccc(S(=O)(=O)N2Cc3[nH]c4ccccc4c3C[C@H]2C(=O)O)cc1 | 272 | 16.9 | 96.5 | 88.8 | – | 85.5 | 7 | 1.4 | 42.5 |
| COC(=O)[C@H]1Cc2c([nH]c3ccccc23)CN1CC1CC1 | 254 | 37.9 | 102 | 81.8 | – | 124 | 5.6 | 1.8 | 29.9 |
| C=CCOC(=O)N1Cc2[nH]c3ccccc3c2C[C@@H]1C(=O)O | 204 | 32.9 | 102 | 93.8 | – | 134 | -4 | 1.9 | 49.4 |
| O=C(O)[C@@H]1Cc2c([nH]c3ccccc23)CN1 [CYCLOMETHYLTRYPTOPHAN] | 103 | 20.7 | – | 99.2 | – | 100 | 2 | 1.1 | 4.6 |
